# The list is not random: actives were taken first. Their share in the collection is about 3.5%.
# FGF22 binding – binders of recombinant human FGF22 by thermal shift. SYPRO orange fluorescence; percent of sucrose octasulfate shift, DMSO zero. Q9HCT0. hit rate 1.5% among 340,000. activity (Tm shift, normalised), % at 9.99 µM;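 active = mean Tm shift, scaled 0 neutral to 100 positive control, at about 1.3% or above, every replicate too, limit read from the data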
# ERAP1 inh – inhibitors of human ERAP1 aminopeptidase | Q9NZ08 | recombinant ERAP1, Leu-AMC fluorescence, 60 min | inhibition, % at 10.7 µM | hit rate 0.15% among 340,000;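 active = mean replicate inhibition of at least 30%, or all replicates individually reaching that 30% level; inactive = mean below 30% and not every replicate reaching it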;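 note: 0% = neutral control wells and 100% = L-leucinethiol positive control wells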
# Target sequence (Q9NZ08 whole entry, looked up): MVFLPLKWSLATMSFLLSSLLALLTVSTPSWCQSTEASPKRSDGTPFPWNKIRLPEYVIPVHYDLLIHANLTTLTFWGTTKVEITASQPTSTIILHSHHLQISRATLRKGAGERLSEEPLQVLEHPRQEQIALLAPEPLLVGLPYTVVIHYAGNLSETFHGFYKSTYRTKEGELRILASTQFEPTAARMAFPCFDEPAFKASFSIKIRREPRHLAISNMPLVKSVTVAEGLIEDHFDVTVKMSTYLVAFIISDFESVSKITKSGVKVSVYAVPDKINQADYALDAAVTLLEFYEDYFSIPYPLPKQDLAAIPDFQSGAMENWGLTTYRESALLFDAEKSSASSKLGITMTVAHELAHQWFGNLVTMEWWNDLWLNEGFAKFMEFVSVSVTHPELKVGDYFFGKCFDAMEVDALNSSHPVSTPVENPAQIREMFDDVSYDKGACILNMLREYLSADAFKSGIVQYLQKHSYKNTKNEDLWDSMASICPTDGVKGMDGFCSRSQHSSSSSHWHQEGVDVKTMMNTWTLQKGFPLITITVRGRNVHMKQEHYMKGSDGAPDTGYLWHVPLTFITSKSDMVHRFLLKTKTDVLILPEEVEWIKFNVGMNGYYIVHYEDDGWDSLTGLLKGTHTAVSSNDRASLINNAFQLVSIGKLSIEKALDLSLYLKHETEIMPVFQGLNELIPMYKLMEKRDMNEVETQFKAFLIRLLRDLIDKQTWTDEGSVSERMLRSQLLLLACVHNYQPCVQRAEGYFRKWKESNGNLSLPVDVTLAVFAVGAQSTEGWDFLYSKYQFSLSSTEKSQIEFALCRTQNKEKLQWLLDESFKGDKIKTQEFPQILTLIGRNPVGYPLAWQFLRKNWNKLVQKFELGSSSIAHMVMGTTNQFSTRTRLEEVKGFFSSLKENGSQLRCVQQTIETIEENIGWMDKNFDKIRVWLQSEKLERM
# PGC1a acetyl inh – modulators of PGC1a acetylation; hit rate 0.17% among 350,000; inhibition, % at 15.6 µM; U2OS PGC1a acetylation, AlphaScreen anti-acetyl-lysine; with virally co-expressed GCN5 acetyltransferase; AID 651687;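 active = every replicate shows inhibition of at least 40%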;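 note: 0% = neutral control wells and 100% = positive control wells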
# rRNA inh HTS – inhibits bacterial ribosomal RNA function over humanized ribosomes; hit rate 1.6% among 350,000; AID 720706; E. coli WT GFP vs humanized-ribosome RFP mutants, fluorescence, 24 h; active compounds read low; DMSO median 0, no signal -100; GFP signal change (wild-type ribosome), % (no concentration beside the values);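 active = significant combined selectivity score with lowered wild-type GFP, culture density cut under 30%, mutant RFP and density less affected; inactive = any of these conditions unmet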
# Cneo AK release – Cryptococcus neoformans lysis via adenylate kinase release | hit rate 0.2% among 360,000 | C. neoformans lysis, adenylate kinase release luminescence, 4 h; normalised: neutral wells 0, clomiphene wells 100 | AID 651654 | lysis activity, % at 15 µM;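 active = mean lysis activity across replicates of at least 80%, whatever share of replicates individually reach that level; inactive = mean lysis activity below 80%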
#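 Material – Cryptococcus neoformans yeast cells · Quantity – 5 × 10^6 yeast cells/mL · Buffer or medium – YPD medium · Compound – single dose · Timing – 4 h static compound exposure, 37 °C, read 1 h post-reagent · Signal – adenylate kinase release luminescence · Read-out basis – lysis from increased AK signal · Benchmarks – Clomiphene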
# HIV Env fusion – inhibitors of HIV Env-mediated cell fusion; HeLa-JRFL Env/CEM21 cell fusion, luciferase; inhibition, % at 12.3 µM; hit rate 1.1% among 360,000; AID 651610;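 active = mean replicate inhibition score of at least 50 and every replicate individually at or above 50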;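 note: 0% = plate neutral controls and 100% = maraviroc near 300 nM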
# Active calls of the source: *; i = inactive; ? = inconclusive; nt = no result given; ! = not confirmed by another sample; [ ] = dose if it differs, or a comment.
SMILES,FGF22 binding,ERAP1 inh,PGC1a acetyl inh,rRNA inh HTS,Cneo AK release,HIV Env fusion
Nc1nonc1-n1nnc(C(=O)N/N=C/c2ccc(OCc3ccccc3)cc2)c1COc1ccc(F)cc1,-1,nt,5,8,-1,-20
COc1ccc(CNC(=O)N(C)C[C@@H]2OCc3ccccc3-c3c(n(C)c4ccccc34)C(=O)N([C@@H](C)CO)C[C@@H]2C)cc1,0,nt,nt,-19*!,nt,100*
COc1ccc(OCC(O)CN(CC(O)COc2ccc(OC)cc2)c2cccc(O)c2)cc1 (stereo unspecified),0,-3,-4,-30*,-1,2
O=C1N(S(=O)(=O)c2ccccc2F)C(=O)C2(CCCC2)N1S(=O)(=O)c1ccccc1F,nt,nt,2,nt,-1,-14
O=C(NC1CCCCC1)c1ccc(S(=O)(=O)N2CCOCC2)cc1,nt,nt,-9,nt,0,nt
COC(=O)c1ccc(Oc2nc(Nc3ccc(C)c(C)c3)nc(N(C)C)n2)cc1,nt,nt,-3,nt,-1,65*
C[C@H]1CN([C@@H](C)CO)S(=O)(=O)c2ccc(Br)cc2O[C@H]1CN(C)C(=O)C1CCC1,0,-3,-12,-2,-4,16[16.7 µM]
C=CCSc1ncc(C(=O)OCC)c(N)n1,43*,-1,2,6,nt,-8
O=C(CSc1nnc(-c2ccccn2)n1Cc1ccco1)Nc1ccc2c(c1)OCO2,nt,nt,1,nt,12,7
COc1ccc(S(=O)(=O)Nc2ccc3c(c2)CC(=O)N([C@H](C)CO)C[C@H](C)[C@H](CN(C)S(=O)(=O)c2ccccc2)O3)cc1,0,nt,3,-1,6,84*[16.7 µM]
Nc1[nH]ncc1-c1ccccc1,44*,2,-15,-2,nt,0
CN1CCC(=C2c3ccccc3C=Cc3ccccc32)CC1,0,1,2,-8,1,nt
CCC(CC)NC(=O)COC(=O)CCC(=O)c1cccs1,43*,2,nt,12,nt,1
Cc1ccc(N2CC(O)(c3cccs3)[N+]3=C2CCCC3)cc1 (stereo unspecified),0,0,nt,5,nt,-3
Cc1ccc(S(=O)(=O)N(C)c2ccc(C(=O)N(C)Cc3nc4ccccc4c(=O)[nH]3)cc2)cc1,nt,-7,nt,-7,2,58*
Cc1ncsc1C(=O)Nc1nc2c(s1)CCCC2,0,8,12,nt,1,nt
COc1ccccc1-c1cc(NC=O)c2ncc(-c3cccc(C(=O)N(C)C)c3)n2c1,0,0,-25,-5,0,37
O=C(Nc1ccccc1N1CCN(C(=O)c2ccccc2)CC1)c1ccc([N+](=O)[O-])o1,0,0,nt,-25*,2,-20
Cc1cc(C(=O)NCc2cc(C)n(C)n2)sc1-c1ccccc1,nt,nt,3,nt,6,56*
COC(=O)[C@@H](NS(=O)(=O)c1cc(Br)ccc1Br)C(C)C,0,nt,5,-26*,-3,0
CCC1(C)Cc2ccccc2C(=O)N1 (stereo unspecified),0,12,-8,17,-2,2
C=CCn1c(SCC(=O)NNC(=S)Nc2ccccc2)nnc1-c1ccccc1,0,3,-5,-16*,0,-1
CC1(C)OC2OC(C(=O)N/N=C/c3ccccc3F)C3OC(C)(C)OC3C2O1 (stereo unspecified),44*,-1,-7,0,0,-1
O=C(CN1C(=O)c2ccccc2S1(=O)=O)NCCSCc1c(F)cccc1Cl,0,-2,8,-30*,-1,-5
Cc1ccc(S(=O)(=O)N(C)C[C@H]2Oc3cc(Br)ccc3S(=O)(=O)N([C@@H](C)CO)C[C@@H]2C)cc1,0,1,-35,-8,-6,24[16.7 µM]
SMILES,FGF22 binding,ERAP1 inh,PGC1a acetyl inh,rRNA inh HTS,Cneo AK release,HIV Env fusion
CC(=O)c1ccc(N2CCN(C(=O)CCCn3c(=O)[nH]c4ccccc4c3=O)CC2)cc1,43*,1,-11,-6,nt,9
O=C(Nc1ccc(N2CCN(C(=O)c3ccccc3)CC2)c(Cl)c1)c1ccc(Br)o1,0,2,0,-23*,nt,nt
COC(=O)c1sc(-c2ccccc2)cc1NC(=O)C1CC1,41,-1,-4,-27*,nt,-2
Cc1cccc(NC(=O)/C(C#N)=C/c2ccccc2O)n1,0,3,nt,0,-1,-13
COc1ccc(CCNC(=O)c2ccc(CSc3ccccc3)o2)cc1,0,-3,2,-37*,nt,2
O=S(=O)(c1ccc(Br)s1)N1CCN(c2ccnc3cc(Cl)ccc23)CC1,0,-2,5,-13,-1,16
O=C(CC(=O)Nc1nc(C23CC4CC(CC(C4)C2)C3)cs1)NCCO,0,1,1,-9,-2,8
CCN(CC(=O)NC(C)(C)C)Cc1nc2c(Br)cc(Br)cc2c(=O)[nH]1,0,2,10,-29*,nt,10
CCOC(=O)c1c2c3c(cccc3n(C)c1=O)C(=O)c1ccccc1-2,0,-2,nt,-3,-2,-240
COc1ccc(-c2cc(C(=O)O)[nH]n2)cc1OC,nt,5,?,8,4,-68
COc1ccc(/C=C/C(=O)Nc2ccccc2)cc1S(=O)(=O)N1CCOCC1,0,nt,-2,-18*,nt,0
N/C(=N\OC(=O)CCc1ccccc1)c1ccc(Br)cc1,0,0,-10,-9,0,nt
O=C(O)CCCC(=O)NNC(=O)c1cccc(Br)c1,0,1,-3,22,-2,-5
O=C(Nc1cc(S(=O)(=O)N2CCOCC2)ccc1N1CCOCC1)c1ccccc1[N+](=O)[O-],0,3,-1,6,-2,10
CCn1c(-c2cc(-c3ccc(C)cc3)nc3ccccc23)n[nH]c1=S,0,1,7,-29,1,-13
Nc1[nH]c(C(=O)c2ccccc2)c(-c2ccc(Cl)cc2Cl)c1C(=O)c1ccc(Cl)c(Cl)c1,0,18,nt,-6,nt,37

# Bioassay records deposited in PubChem by Broad Institute.
